Results gathered from unrelated publications.
Each line is one published result; the experiments were not run side by side.
Effect on: cell growth or viability

SMILES	cell line	test	setting	endpoint	result
COc1cc2c(cc1O)CCN(Cc1cc(Br)c(OC)c(OC)c1)C2	CNSSF-539	SRB	–	GI50	0.177 µM
N#Cc1ccc2c(c1)CCC(=O)c1ccccc1NC2=O	L6	–	–	IC50	150 µM
CC(=O)O[C@H]1C(=O)[C@@]2(C)[C@H]([C@H](OC(=O)c3ccccc3)[C@]3(O)C[C@H](OC(=O)[C@H](O)[C@@H](NC(=O)c4ccccc4)c4ccccc4)C(C)=C1C3(C)C)[C@]1(OC(C)=O)CO[C@@H]1C[C@@H]2O	GISTT1	resazurin	72 h	IC50	0.21 µM
O=c1ncccn1[C@@H]1O[C@H](CO)[C@@H](O)[C@H]1O	MEC1	–	48 h	IC20	75 µM
CC(C)C[C@H](NC(=O)[C@H](Cc1ccccc1)NC(=O)c1cnccn1)B(O)O	GISTT1	–	72 h	IC50	0.006 µM
COc1cc2c(cc1O)CCN(Cc1cc(Cl)c(OC)c(OC)c1)C2	CNSSF-539	SRB	–	GI50	0.365 µM
O=C1Nc2ccc(C(=O)N3CCOCC3)cc2C(=O)CCc2ccccc21	L6	–	–	IC50	> 270 µM
CCOC(=O)n1ccn(C)c1=S	GISTT1	resazurin	72 h	IC50	< 0.07 µM
CN1C(=O)c2ccccc2CCC(=O)c2ccccc21	L6	–	–	IC50	> 380 µM
CC(=O)Nc1cccc(-n2c(=O)n(C3CC3)c(=O)c3c(Nc4ccc(I)cc4F)n(C)c(=O)c(C)c32)c1	SW1417	resazurin	780 pM, 72 h	viability	99.6%
O=C1Nc2ccccc2CCCc2ccccc21	L6	–	–	IC50	190 µM
Cc1cc2c(cc1N1C(=O)c3cccc4c(CCCO)ccc(c34)C1=O)n(C)c(=O)n2C (racemic)	MDA-MB-453	resazurin	–	GI50	> 10 µM
